Reference: ChEMBL document CHEMBL5506039, “Discovery and Optimization of Tambjamines as a Novel Class of Antileishmanial Agents” (J Med Chem, 2024)
pEC50, pIC50: −log10 of the molar value. Active and inactive are the calls of the source. The calls are words filed in the database; no cut-off is given here.

Tests used:
[1] = test system: HepG2; assay: Cytotoxicity against human HepG2 cells assessed as inhibition of cell growth incubated for 48 hrs by MTT assay; assay type: toxicity, cell-based
In short: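 HepG2 cells, 2.5 × 10⁴/well in supplemented complete MEM, settled overnight at 37 °C, 5% CO₂. Compounds given as 11 duplicate 1.6-fold dilutions, 10 to 0.15 μg/mL, for 48 h. MTT added for 1 h in the dark at room temperature, formazan dissolved in acidified isopropanol, absorbance read. Triplicate runs; IC50 by sigmoidal variable-slope regression.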

[2] = Cytotoxicity against mouse J774.A1 cells assessed as reduction in cell survival measured after 96 hrs by SYBR Green II dye based analysis; assay type: toxicity
In short: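 Uninfected J774A.1 macrophages, 1 × 10⁴ cells/well in DMEM/10% HI-FBS, reattached 3 h, then exposed to compounds for 96 h. DNA content read after lysis with SYBR Green II (1:1000 in 1% Triton/PBS), 1 h dark at room temperature, fluorescence Ex 485/Em 535.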

[3] = Cytotoxicity against mouse J774.A1 cells assessed as cell survival at 0.1 uM measured after 96 hrs by SYBR Green II dye based analysis relative to control; assay type: toxicity; details: read-out: Survival
In short: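 Uninfected J774A.1 mouse macrophages were plated at 1 × 10⁴ cells/well in DMEM with 10% heat-inactivated FBS and left 3 h at 37 °C to reattach. Compounds were added from DMSO, and analogues were screened at 0.1 μM. After 96 h at 37 °C in 5% CO₂, medium was removed. SYBR Green II (1:1000 in 1% Triton/PBS) was added for 1 h in the dark at room temperature, and fluorescence was read at Ex 485/Em 535 as a DNA-content measure of viability.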

[4] = test system: Leishmania mexicana; assay: Antileishmanial activity against Leishmania mexicana amastigotes expressing red-shifted firefly luciferase from integrated ribosomal (28S) RNA locus infected in female BALB/c mouse assessed as retardation of lesion progression by measuring reduction in footpad lesion at 40 mg/kg/day, po …; assay type: functional, organism-based; details: time 20-29 day
[5] = test system: Leishmania mexicana; assay: (§1) Antileishmanial activity against Leishmania mexicana MNYC/BZ/62/M379 amastigotes expressing red-shifted firefly luciferase from integrated ribosomal (28S) RNA locus infected in mouse J774.A1 cells assessed as parasite survival at 0.1 uM measured after 96 hrs by luminescence based analysis relative to control; assay type: functional; details: MNYC/BZ/62/M379, J774.A1
[6] = Therapeutic index, ratio of EC50 for mouse J774.A1 cells to EC50 for antileishmanial activity against Leishmania mexicana MNYC/BZ/62/M379 amastigotes expressing red-shifted firefly luciferase from integrated ribosomal (28S) RNA locus infected in mouse J774.A1 cells; assay type: toxicity, cell-based; details: read-out: TI
[7] = Metabolic stability in pre-warmed pooled human liver microsomes assessed as half life at 1 uM measured upto 60 mins by LC-MS analysis; assay type: ADME, Microsome
In short: (§2)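 Compound at 1 μM final with 0.5 mg/mL pooled human or mouse liver microsomes, 1.3 mM NADP and 3.3 mM MgCl₂ in 100 mM potassium phosphate, pH 7.4. Reaction started with 1 U/mL G6PD at 37 °C with shaking.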

[8] = test system: Leishmania mexicana; assay: Antileishmanial activity against Leishmania mexicana MNYC/BZ/62/M379 amastigotes expressing red-shifted firefly luciferase from integrated ribosomal (28S) RNA locus infected in mouse J774.A1 cells assessed as reduction in parasite survival measured after 96 hrs by luminescence based analysis; assay type: functional, organism-based; details: MNYC/BZ/62/M379, J774.A1, 96 h
In short: (§3)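 J774A.1 macrophages infected with stationary-phase luciferase-expressing promastigotes at 10:1 parasites:macrophage, overnight at 37 °C, 5% CO₂. Non-internalized parasites washed off and 1 × 10⁴ cells/well replated in MEM/10% HI-FBS. Compounds in DMSO added as serial 3-fold dilutions (typically 10 μM–1 nM) for 96 h. Luciferase luminescence read; EC50 from log-transformed sigmoidal variable-slope fit. Mean ± SD of ≥2 independent experiments.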

[9] = test system: Leishmania mexicana; assay: Antileishmanial activity against Leishmania mexicana amastigotes expressing red-shifted firefly luciferase from integrated ribosomal (28S) RNA locus infected in female BALB/c mouse assessed as retardation of lesion progression by measuring reduction in luminescence signal over infected footpad at …; assay type: functional, organism-based; details: dose 40.0 mg/kg/day, route po, time 20-29 day
[10] = test system: Leishmania mexicana; assay: as §1, with “assessed as inhibition of parasite growth” for “assessed as parasite survival”, “of parasite growth at 0.1” for “as parasite survival at 0.1”; assay type: functional; details: MNYC/BZ/62/M379, J774.A1, read-out: INH
[11] = Therapeutic index, ratio of IC50 for human HepG2 cells to EC50 for antileishmanial activity against Leishmania donovani amastigotes expressing red-shifted firefly luciferase from integrated ribosomal (28S) RNA locus infected in mouse J774.A1 cells; assay type: toxicity, cell-based; details: read-out: TI
In short: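 TI computed as HepG2 IC50 divided by L. donovani EC50. HepG2: MTT assay with 48 h exposure to 10–0.15 μg/mL (1.6-fold dilutions), triplicates, sigmoidal variable-slope fit. Amastigotes: J774A.1 macrophages infected with RS-luciferase promastigotes at 10:1, washed after 24 h, then 96 h compound exposure (3-fold dilutions, 10 μM–1 nM) in MEM/10% HI-FBS at 37 °C, 5% CO₂; luciferase readout.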

[12] = test system: Leishmania donovani; assay: Antileishmanial activity against Leishmania donovani amastigotes expressing red-shifted firefly luciferase from integrated ribosomal (28S) RNA locus infected in mouse J774.A1 cells assessed as reduction in parasite growth measured after 96 hrs by luminescence based analysis; assay type: functional, organism-based; details: J774.A1, 96 h; in short: as §3
[13] = Metabolic stability in pre-warmed pooled mouse liver microsomes assessed as half life at 1 uM measured upto 60 mins by LC-MS analysis; assay type: ADME, Microsome; in short: as §2

Structure (SMILES) | pIC50 [1] | EC50 at 96 h [2] | viability at 96 h, 0.1 µM [3] | Activity [4] | survival at 0.1 µM [5] | selectivity ratio [6] | half-life at 1 µM [7] | pEC50 [8] | Activity [9] | percent inhibition of parasite growth at 0.1 µM [10] | selectivity ratio [11] | pEC50 [12] | half-life at 1 µM [13]
C(/NC1CCCCC1)=C1/N=C(c2ccc[nH]2)C2=C1CCCC2.Cl | 5.09 | 2930 nM | 60.3% | Active | 40.9% | 23 | 26.7 min | 6.89 | Active | – | – | – | –
CC1=C(C)/C(=C/NC2CCCCCCC2)N=C1c1ccc[nH]1 | – | – | 43.5% | – | 33.5% | – | – | – | – | < 80% | – | – | –
COC1=CC(c2ccc[nH]2)=N/C1=C\N[C@H]1CC[C@H](C)CC1.Cl | 5.47 | 696 nM | 66.6% | – | 12.4% | 17 | 17.3 min | 7.40 | – | – | 28 | 6.91 | –
CC1=CC(c2ccc[nH]2)=N/C1=C\NC1CCCCCC1 | – | – | 88.4% | – | 26.3% | – | – | – | – | ~75% | – | – | –
CCCCCCN/C=C1\N=C(c2ccc[nH]2)C=C1OC.Cl | 4.57 | > 1000 nM | 127% | – | 11.1% | > 19 | 17.1 min | 7.28 | – | – | 226 | 6.93 | –
COC1=CC(c2ccc[nH]2)=N/C1=C\Nc1ccc(F)c(OC)c1.Cl | – | – | 58.7% | – | 98.3% | – | > 60 min | – | – | ~2% | – | – | –
COC1=CC(c2ccc[nH]2)=N/C1=C\N[C@H]1CC[C@H](C(F)(F)F)CC1.Cl | 5.29 | 1100 nM | 74.4% | – | 9.48% | 24 | 13 min | 7.33 | – | – | 26 | 6.70 | –
Cl.Clc1ccc(OC2=CC(c3ccc[nH]3)=N/C2=C\NC23CC4CC(CC(C4)C2)C3)cc1 | 4.84 | 567 nM | 67.1% | – | 7.16% | 15 | > 60 min | 7.42 | – | – | 80 | 6.74 | > 60 min
CCC1=C/C(=C\NC23CC4CC(CC(C4)C2)C3)N=C1c1ccc[nH]1 | – | 884 nM | 50% | – | 11.3% | 24 | – | 7.43 | – | – | 168 | 7.04 | –
COC1=CC(c2ccc[nH]2)=N/C1=C\Nc1ccc(Cl)c(OC)c1.Cl | – | – | 57.3% | – | 77.6% | – | > 60 min | – | – | ~22% | – | – | > 60 min
COC1=CC(c2ccc(Cc3ccc(OC)cc3)[nH]2)=N/C1=C\Nc1ccc(Cl)cc1 | – | – | 101% | – | 93.5% | – | – | – | – | ~7% | – | – | –
CCC1=CC(c2ccc[nH]2)=N/C1=C\NC1CCCCCC1 | – | – | 88.7% | – | 42.1% | – | – | – | – | ~60% | – | – | –
Cl.FC(F)(F)Oc1ccc(C2=CC(c3ccc[nH]3)=N/C2=C\NC23CC4CC(CC(C4)C2)C3)cc1 | 4.07 | 908 nM | 70.6% | – | 39% | 10 | > 60 min | 7.04 | – | – | 215 | 6.40 | > 60 min
COC1=CC(c2ccc[nH]2)=N/C1=C\NC1CCCCCC1.Cl | – | 550 nM | 99.6% | – | 4.84% | 17 | 52.1 min | 7.49 | – | > 95% | 73 | 6.86 | –
CCc1ccc(C2=N/C(=C\NC3CCCCCCC3)C(C)=C2C)[nH]1.Cl | – | 573 nM | 53.6% | – | 1.3% | 18 | > 60 min | 7.50 | – | > 96% | – | – | > 60 min
CC1=C(C)/C(=C/NC2CCCCCC2)N=C1c1ccc[nH]1.Cl | 4.67 | 908 nM | 62.8% | – | 18.2% | 16 | 45.1 min | 7.26 | – | < 80% | 268 | 7.10 | –
CC1=C/C(=C\NC23CC4CC(CC(C4)C2)C3)N=C1c1ccc[nH]1.Cl | – | 1130 nM | 86.9% | – | 15.4% | 24 | > 60 min | 7.32 | – | – | 300 | 7.00 | –
CC1=C(C)/C(=C/NC2CCCCCC2)N=C1c1ccc(CC(C)C)[nH]1.Cl | – | 1240 nM | 74.5% | – | 2.3% | 28 | > 60 min | 7.35 | – | > 96% | – | – | > 60 min
COC1=CC(c2ccc[nH]2)=N/C1=C\Nc1ccc(Oc2ccc(C)cc2)cc1 | 5.76 | 2740 nM | 69.8% | – | 26% | 29 | > 60 min | 7.03 | – | – | 6 | 6.55 | 46.9 min
C(/NC1CCCCCC1)=C1/N=C(c2ccc[nH]2)C2=C1CCCC2.Cl | 5.21 | 252 nM | 80% | – | 24.7% | 3.4 | > 60 min | 7.13 | – | – | 61 | 7.00 | –
CCc1c(C)[nH]c(C2=N/C(=C\NC34CC5CC(CC(C5)C3)C4)C(C)=C2C)c1C.Cl | 4.67 | 675 nM | 63.5% | – | 10.7% | 12 | > 60 min | 7.27 | – | – | 263 | 7.09 | 29 min
Cl.Fc1cc(F)cc(OC2=CC(c3ccc[nH]3)=N/C2=C\NC23CC4CC(CC(C4)C2)C3)c1 | 4.23 | 680 nM | 59.3% | – | 27.3% | 8.6 | > 60 min | 7.10 | – | – | 323 | 6.74 | > 60 min
COC1=CC(c2ccc[nH]2)=N/C1=C\NCC1CCCCCC1.Cl | 5.22 | > 1000 nM | 72.2% | – | 5.3% | > 21 | 18.6 min | 7.31 | – | – | 69 | 7.06 | –
